Compound activity as filed in PubChem.
HIF activator – HIF pathway transcriptional activation; activation, % at 7.5 µM (by protocol); hit rate 0.32% among 300,000; AID 1910; U2OS HRE-luciferase reporter, luminescence; normalized: DMSO 0%, desferrioxamine 100%;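 active means mean activation of at least 10% of the iron chelator positive control signal, with at least half of replicates also reaching 10%; inconclusive means mean and replicate majority disagree about reaching 10%; inactive means mean and most replicates under 10%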
SKKanGAS inh – SKKanGAS growth inhibition. S. pyogenes SKKanGAS, kanamycin growth, BacTiter-Glo, 6 h. hit rate 1.3% among 300,000. inhibition, % at 7.5 µM;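 active means mean replicate score, as percent of positive control median, at least 50; inconclusive means mean below 50 but one replicate at or above 50; inactive means mean and every replicate below 50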;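 further: strain carries kanamycin resistance gene driven by streptokinase promoter and grows in 40 µg/ml kanamycin; loss of luminescence reflects streptokinase promoter inhibition or plain growth inhibition; 0% = median of DMSO wells and 100% = positive control at its reference dose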
PfHsp90 yeast 2 – growth inhibition of yeast expressing Plasmodium Hsp90. S. cerevisiae expressing PfHsp90, BacTiter-Glo ATP, 48 h; yeast lacking PDR1 and PDR3 efflux regulators. hit rate 0.32% among 310,000. inhibition, % at 9.4 µM;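 active means every replicate shows inhibition above about 80%, whatever the replicate mean, limit read from the data; inconclusive means mean inhibition reaches the set limit but some replicate falls short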;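 further: 0% = DMSO neutral controls and 100% = 20 µM radicicol positive controls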
CSC inhib – blocks cancer stem cells | cancer stem cell-like cells viability, luminescence | inhibition, % at 7.5 µM | hit rate 1.1% among 300,000; in the data active means inhibition above about 75%; inconclusive means no clear call, values can overlap the other calls; tested in HMLE shEcad cells
Beta apoptosis – blocks beta cell apoptosis; INS-1E cytokine-induced death, ATP luminescence, 48 h; percent of positive-control rescue, neutral wells zero; protection from apoptosis, % (no concentration beside the values); hit rate 0.8% among 300,000; AID 435005;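 active means Every replicate reaches about 75%, or at least half do and their mean reaches it too, limit read from the data; inconclusive means At least half of replicates reach the limit but their mean does not; inactive means Under half of replicates reach the limit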;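 further: 0% = cytokine-treated negative control wells and 100% = positive control rescue; higher means more ATP so stronger rescue from cytokine killing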
T cruzi inh – blocks replication of Trypanosoma cruzi | hit rate 1.4% among 300,000 | T. cruzi beta-gal in NIH3T3, luminescence, 90 h | inhibition, % (test concentration not listed);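 active means mean inhibition across valid replicates above about 55%, limit read from the data; inconclusive means mean below that limit but half or more replicates reach it; inactive means mean below it, under half of replicates reach it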;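 further: signal also drops with host cell toxicity which is not excluded here; 0% = plate median of DMSO wells and 100% = zero luminescence signal; higher percent means less beta-gal luminescence so fewer parasites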
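compound dosing = single 50 nL compound addition per well in DMSO | material = NIH/3T3 host cells with β-galactosidase reporter T. cruzi | input = 5,000 host fibroblasts per well | timing = ≥90 h infection period, 3 h prior cell attachment | read-out basis = percent inhibition of parasite-derived β-gal signal | detection = GalScreen β-gal luminescence, detergent lysis, 60 min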
The depositor's hits bear a star; ? = inconclusive; · = no result shown; + = active, no number. Compounds with a hit are over-represented: about 3.6% of the library has one in this group of screens.

SMILES	HIF activator	SKKanGAS inh	PfHsp90 yeast 2	CSC inhib	Beta apoptosis	T cruzi inh
NC(=S)N/N=C/c1ccc2ccccc2c1	2	-24	10	0	6	58*
O=C(CN1CCN(c2ccc(C(F)(F)F)cn2)CC1)Nc1ccc2c(c1)OCO2	-1	7	5	19	2	-5
Brc1ccc2ncnc(Nc3ccc(N4CCOCC4)cc3)c2c1	·	2	-29	-3	-9	62*
Cc1ccc(C(C[N+](=O)[O-])c2c(N)n(C)c(=O)n(C)c2=O)cc1 (centres undefined)	1	0	108*	27	-3	12
CCCOc1ccc(NC(=O)CC2C(=O)N(c3ccc(OCC)cc3)C(=S)N2C2CC2)cc1 (centres undefined)	-3	5	-13	-13	45	44
CCn1ccnc1CN(C)Cc1cn(-c2cccc(C)c2)nc1-c1cccc(F)c1	0	48	-4	63	20	55*
CC(C)/C(=N\NC(=O)Nc1ccccc1)c1ccccc1	0	8	-4	·	8	-12
O=C(NCC1CCCO1)c1ccccc1 (centres undefined)	1	-2	-35	8	2	0
S=c1[nH]nc(-c2ccccc2)n1/N=C/c1cccs1	0	0	-10	0	-4	-2
Cc1c(C(=O)NCc2ccc3c(c2)OCO3)oc2ccc(S(=O)(=O)N3CCC(C)CC3)cc12	-2	-4	-4	-1	2	56*
CCCCNc1ncnc2c1cnn2-c1ccccc1	4	-8	28	-14	5	3
Cc1nn(-c2ccccc2)c(C)c1/C=N/NC(=O)c1cc(C23CC4CC(CC(C4)C2)C3)[nH]n1	0	64*	-7	97*	18	50
COCCNC(=O)C1CCC(Cn2c(=S)[nH]c3ccccc3c2=O)CC1 (centres undefined)	0	9	-9	-13	3	-12
CC(=O)C1=C(C)NC(SCC(=O)c2cc(Cl)ccc2Cl)=C(C#N)C1c1ccco1 (centres undefined)	0	39	-7	·	·	17
CNC(=O)c1c(NC(=O)c2ccc(N3C(=O)CCC3=O)cc2)sc2c1CCCC2	0	7	-42	-21	1	-12
Cc1ccsc1C(=O)N1CCN(C(=O)c2ccco2)CC1	·	·	5	-6	-7	·
O=[N+]([O-])c1ccc(Sc2cccc[n+]2[O-])c2nonc12	-5	102*	97*	·	·	43
C=CCN1C(=O)c2ccccc2NC1c1cc(Br)cs1 (centres undefined)	0	6	1	1	-1	-2
CN(C)c1nc(NCc2ccccc2)nc(SCC(=O)Nc2ccc(Cl)c(Cl)c2)n1	-1	28	-6	-7	1	55*
Cc1ccc(C2CC(c3cccs3)=NN2C(=O)CSc2nc(=O)n3cc(C)ccc3n2)cc1 (centres undefined)	0	48	-22	2	12	22
Cc1nc(C)n(CC(C)C(=O)N2CCN(S(=O)(=O)c3ccccc3)CC2)n1 (centres undefined)	0	-14	12	-5	-4	-10
C(=NN=C1c2ccccc2-c2ccccc21)c1c[nH]c2ccccc12	·	·	131*	·	·	·
COCCn1nnnc1C(c1cccc(C#N)c1)N1CCCCCC1 (centres undefined)	0	5	1	-22	-5	-1
CC(=O)/C(N=Nc1cccc(C(F)(F)F)c1)=C(\C)O	0	-17	-5	1	-4	0
COc1ccccc1NS(=O)(=O)c1cccc(NC(=O)Nc2ccc(Cl)cc2)c1	0	55*	3	·	47	67*
SMILES	HIF activator	SKKanGAS inh	PfHsp90 yeast 2	CSC inhib	Beta apoptosis	T cruzi inh
CCC1([N+](=O)[O-])COC(c2ccc(Cl)cc2)OC1 (centres undefined)	·	·	-19	·	·	·
O=C1C2C3C=CC(CO)(O3)C2C(=O)N1c1ccc(-c2ccccc2)cc1 (centres undefined)	2	-3	·	?	-3	-10
CCOC(=O)Cc1c(C)nc2c(-c3cccc(Br)c3)c[nH]n2c1=O	0	95*	19	-12	18	-6
Cc1noc(C)c1S(=O)(=O)N(CCc1ccccc1)Cc1ccccc1	0	54*	-14	14	-7	16
COc1ccc2c(c1)OC[C@H]1[C@H]2N2C(=O)c3cc(Cl)ccc3NC(=O)[C@@]2(C)[C@H]1c1ccccc1	·	·	+	16	4	·
Cc1cc(N/N=C/c2ccccc2[N+](=O)[O-])nc(-n2nc(C)cc2C)n1	2	6	4	54	128*	69*
CC1(c2ccc3ccccc3c2)NC(=O)N(CC(=O)Nc2ncccc2O)C1=O (centres undefined)	·	·	-4	-9	-2	·
O=C(Nn1c(Cc2ccccc2)nc2ccccc2c1=O)c1c(O)c2cccc3c2n(c1=O)CCC3	-1	71*	-25	18	-8	49
O=C(CCc1nnc(CCCCc2ccccc2)o1)NCCc1cccnc1	0	-1	·	-22	0	60*
Clc1cccc(Cl)c1C1Nc2cccc3cccc(c23)N1	-1	59*	-6	11	6	7
COc1ccc(/C=N/Nc2cc(N3CCCC3)nc(N3CCCC3)n2)cc1	0	19	5	92*	56	67*
O=C(O)c1cccc2c1-c1ccc([N+](=O)[O-])cc1C2=O	·	·	-2	·	·	·
CCN1CCN(C(c2cccc(OC)c2OC)c2nnnn2Cc2ccco2)CC1 (centres undefined)	0	-2	1	-2	-2	-6
COc1ncc(C2=CC(=O)CC(C)(C)C2)cn1	·	·	62	-5	1	·
O=C1CCN(Cc2ccco2)C(=S)N1	·	·	1	·	·	·
CCN(CC)c1ccc(/C=N/N=C(c2ccccc2)c2ccccc2)c(O)c1	-1	-5	12	61	13	28
CCCOC(=O)/C(C(N)=NCc1ccccc1)=C(\O)OCCC	0	9	·	46	109*	34
CC(C)Oc1ccc(C(CCN)C2CCCCC2)cc1 (centres undefined)	-2	1	-4	31	91*	33
O=C(COC(=O)CNC(=O)c1ccccc1F)NC1CC1	·	·	-7	0	-1	·
CC(C)c1ccc2c(c1)C1(NN=C(c3ccccc3)S1)C(=O)N2 (centres undefined)	4	99*	-156	116*	74	66*
NC(=O)C1CCN(C(=O)C(=O)c2cn(CC(=O)N3CCCCCC3)c3ccccc23)CC1	-1	11	-16	8	2	62*
O=C(N/N=C/c1ccccc1O)c1cc(=O)[nH]c2ccccc12	11*	4	·	·	·	-7
COc1ccc(NC(=O)c2ccc(COc3ccccc3Br)o2)cc1OC	0	6	0	96*	7	6
